Dynein cargo inh: dynein cargo transport inhibition | 3617.4 mouse cells, GR-EGFP nuclear translocation imaging; test concentration mostly 20 µM; stimulated with dexamethasone, 1 µM; active compounds read low | z-score, hits read low | 0.47% of 220,000 active | AID 1381;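 active = plate z-score of nuclear minus cytoplasmic receptor signal below a set negative limit, without overly bright fluorescence or cell loss, cut at about -3.5 in these data, passing the limit was not always enough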;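 note: z-score of nuclear minus cytoplasmic ring GR-EGFP intensity difference per well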
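Buffer or medium: Induction medium lacking tetracycline, stripped serum | Also added: Dexamethasone agonist, 1.0 µM final, for 30 min | Timing: 48 h induction, 1 h compound, 30 min dex at 37 °C | Detection: Formaldehyde fixation, Hoechst nuclear stain, 10x automated fluorescence imaging | Measure: Nuclear versus cytoplasmic GR-EGFP signal, averaged per well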
Beta2AR agonist: activates human beta-2 adrenergic receptor causing internalization. P07550. Am2.2-beta2AR cells, FAP receptor internalization, flow cytometry. response, % (concentration not given with the values). 0.43% of 340,000 active. AID 504454;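 active = response above a set limit, near 3 SD of response in nonfluorescent compounds, cut at about 42% in these data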
MEKK2 mut-MEK5: signal of MEK5 binding to mutant human MEKK2 PB1 domain; bead flow cytometry, Alexa488-MEK5 binding to MEKK2 mutant; 0.35% of 290,000 active; percent response, % at 10 µM; in the data active = percent response above about 24%, passing the limit was not always enough
MEKK2wt PB1 HTS: raises or lowers MEK5 binding to wildtype human MEKK2 PB1 domain; 1.1% of 290,000 active; binding response (% of control), % at 10 µM; bead flow cytometry, Alexa488-MEK5 binding to MEKK2 WT; actives lie on both sides; Q9Y2U5; AID 1531; in the data active = binding response below about 67% or above about 130%
ATG4B inh: inhibitors of human ATG4B cysteine protease; Q9Y4P1; ATG4B cleavage of LC3-PLA2, NBD-HPC fluorescence, 1 h; inhibition, % at 8.33 µM; 0.51% of 340,000 active; AID 504462; in the data active = inhibition above about 40%
Target sequence (Q9Y4P1 whole entry, looked up): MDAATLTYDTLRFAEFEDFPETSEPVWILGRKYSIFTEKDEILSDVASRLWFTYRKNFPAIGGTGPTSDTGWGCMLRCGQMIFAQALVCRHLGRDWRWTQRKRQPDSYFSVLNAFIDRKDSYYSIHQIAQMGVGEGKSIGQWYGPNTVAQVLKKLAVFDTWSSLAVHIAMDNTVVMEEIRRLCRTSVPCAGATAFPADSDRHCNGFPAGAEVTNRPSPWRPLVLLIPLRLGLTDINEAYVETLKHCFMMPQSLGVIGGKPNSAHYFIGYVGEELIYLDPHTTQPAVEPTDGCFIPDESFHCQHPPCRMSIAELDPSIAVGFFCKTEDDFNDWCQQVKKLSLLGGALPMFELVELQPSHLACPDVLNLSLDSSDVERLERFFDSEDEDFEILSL
MEKK3 PB1 HTS: modulators (inhibitors or enhancers) of MEK5 binding to human MEKK3 PB1 domain | Q99759 | bead-based flow cytometry, Alexa488-MEK5 binding to MEKK3; actives lie on both sides; 0 = blocked by unlabeled MEK5, 100 = vehicle | binding response (% of control), % at 10 µM | 1.4% of 290,000 active | AID 1529;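 active = binding response more than 3 SD above or below the average of its plate-row segment, actives on both sides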;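 note: Alexa488 bead fluorescence after subtracting the streptavidin-only scavenger bead signal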
ATG4B confirm: ATG4B (human) inhibition, single-dose confirmed | shares compounds with ATG4B inh | ATG4B protease fluorescent substrate cleavage assay | inhibition, % at 8.33 µM | 92% of 320 active | AID 504757; in the data active = inhibition above about 39%
PLA2 counter: inhibits human PLA2, flagging false ATG4B inhibitors. 66% of 1,600 active. purified PLA2, NBD-C6-HPC fluorescence, 45 min. inhibition, % at 8.33 µM. shares compounds with ATG4B inh. AID 588402; in the data active = inhibition above about 50%
Target sequence (P04054 whole entry, looked up): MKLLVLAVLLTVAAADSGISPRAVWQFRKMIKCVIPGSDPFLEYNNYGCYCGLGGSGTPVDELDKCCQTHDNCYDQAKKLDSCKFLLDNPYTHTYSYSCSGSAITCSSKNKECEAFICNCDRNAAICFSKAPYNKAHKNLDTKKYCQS
* marks the source's active call; other numbers are inactive results; nt = no result given. Only some compounds are listed: those with a hit (about 2.9% of all), similar ones and a draw of the others.

SMILES | Dynein cargo inh | Beta2AR agonist | MEKK2 mut-MEK5 | MEKK2wt PB1 HTS | ATG4B inh | MEKK3 PB1 HTS | PLA2 counter | others
CC1/C(=N/O)CC(c2ccccc2)N(C)C1c1ccccc1 (stereo not drawn) | 0.94 | -3 | 12 | 101 | 57* | 112 | 48
Cc1ccc(C(C(=O)NCc2ccc(F)cc2)N(Cc2ccco2)C(=O)c2snc(C(N)=O)c2N)o1 (stereo not drawn) | nt | 23 | -5 | 96 | 1 | 101 | nt
COc1ccc(S(=O)(=O)N(Cc2cccs2)C2CCCC2)cc1 | -0.079 | 14 | -7 | 94 | 50* | 100 | 54*
NC(=O)c1cc2c(s1)-c1cc(Cl)ccc1SC2 | 1.6 | 7 | 3 | 100 | 44* | 103 | 36
O=C(NCc1ccccc1Cl)c1ccccc1Oc1ccccc1 | 0.14 | -13 | 15 | 113 | 53* | 102 | 49
O=C(c1ccc(OC2CCN(Cc3ccccc3OC(F)F)CC2)cc1)N1CCCC1 | nt | -1 | 5 | 104 | 42* | 101 | 52*
Fc1ccc(C2c3[nH]c4ccccc4c3CCN2Cc2cccn2-c2ncccn2)cc1 (stereo not drawn) | 0.78 | 1 | -9 | 95 | 41* | 101 | 36 | ATG4B confirm=70*
Cc1cccc(C)c1-n1cccc1/C=C1\SC(=S)N(c2cccc(C(=O)O)c2)C1=O | -0.35 | 10 | -6 | 96 | 91* | 100 | 85*
Fc1ccc(CNC(=S)Nc2ccc(Cl)cc2)cc1 | -0.67 | -6 | -6 | 100 | 43* | 99 | 52*
Cc1onc(-c2c(F)cccc2Cl)c1C(=O)Nc1cc(S(=O)(=O)N2CCCCC2)ccc1O | nt | 26 | nt | nt | -7 | nt | nt
CC(C)(C)c1ccc(C(=O)Nc2ccccc2Cl)cc1 | -0.32 | 11 | -3 | 91 | 45* | 90 | 55*
CCOC(=O)CCSc1nc(C)c2cc(C)c(C)cc2n1 | 0.74 | -4 | 1 | 95 | 3 | 104 | nt
Oc1ccc(/C=C/c2ccc3ccccc3n2)cc1 | -0.6 | -9 | -6 | 97 | -23 | 100 | nt
O=C1[C@H](Cc2ccccc2)NCC=CC[C@H](c2ccc(Cl)cc2)N1Cc1ccccc1 | nt | 17 | nt | nt | 57* | nt | 70*
O/N=C1\CCCc2oc3c(c21)CCCC3 | -0.085 | -2 | 0 | 103 | -6 | 107 | nt
O=C(O)c1ccc(C[n+]2c(-c3ccccc3)csc2Nc2ccccc2)cc1 | -0.93 | 17 | -5 | 91 | 42* | 91 | 17 | ATG4B confirm=84*
COc1cc(/C=C/CN2CCC(Oc3ccc(C(=O)N4CCCC4)cc3)CC2)ccc1O | nt | 5 | -1 | 111 | 40* | 97 | 50
CCN(Cc1ccccc1)C(=O)COC(=O)c1c(C)nsc1NC | nt | 1 | nt | nt | -6 | nt | nt
CCCS(=O)(=O)N1CCCC(C(=O)Oc2ccc(OC)cc2)C1 (stereo not drawn) | nt | 1 | 5 | 110 | 0 | 106 | nt
CC(C)(C)NC(=O)CN(C(=O)Cn1nnc(-c2ccccc2F)n1)c1cccc2c1CCCC2 | 1.6 | 17 | -4 | 94 | 1 | 99 | nt
CCc1nc(N2CCN(C(=O)c3ccccc3)CC2)c2c3c(sc2n1)CCCC3 | -0.32 | 6 | -1 | 100 | 75* | 100 | 82*
Cc1sc2nc3c(SC(C)C(=O)O)cc(C(=O)c4ccccc4O)cn3c(=O)c2c1C (stereo not drawn) | -0.098 | 5 | -3 | 77 | 52* | 80 | 53*
CC(C)CNc1nc(N)c([N+](=O)[O-])c(N2CCCCCC2)n1 | nt | 2 | 5 | 104 | 14 | 103 | nt
O=C(COC(=O)C1(c2cccc(F)c2)CCCC1)NCc1cccs1 | 1.1 | -3 | -1 | 95 | 2 | 102 | nt
Cc1ccc(-c2nnc(Nc3ccc(CC(N)=O)cc3)c3ccccc23)cc1S(=O)(=O)NCC1CCCO1 (stereo not drawn) | -0.22 | 2 | 13 | 102 | 90* | 106 | 89*
SMILES | Dynein cargo inh | Beta2AR agonist | MEKK2 mut-MEK5 | MEKK2wt PB1 HTS | ATG4B inh | MEKK3 PB1 HTS | PLA2 counter | others
Cc1ccccc1C(=O)N1CCC(C(N)=O)CC1 | 1.2 | 17 | 8 | 104 | -4 | 107 | nt
CC(C)c1ccc2c(c1)C(c1ccc(N3CCOCC3)cc1)=NNC(c1cccs1)=N2 | -1.7 | -13 | -12 | 90 | 70* | 97 | 72*
CCOC(=O)c1c(/N=C/C2=C(O)CC(C)(C)CC2=O)sc(C)c1C | 0.26 | -6 | -3 | 96 | 62* | 99 | 16 | ATG4B confirm=69*
CCOC(=O)N1CCN(C(=O)COC(=O)c2ccc([N+](=O)[O-])cc2Cl)CC1 | nt | -3 | nt | nt | -5 | nt | nt
CCOC(=O)CSc1nc(C(C)C)nc2sc(C)c(C)c12 | 0.71 | -11 | 3 | 99 | 62* | 108 | 59*
CCOc1ccc(Br)cc1C(=S)N1CCCC1 | nt | -6 | 5 | 110 | -2 | 106 | nt
O=C1c2ccccc2C(O)N1Cc1cccs1 (stereo not drawn) | 1.9 | -3 | 2 | 103 | -2 | 102 | nt
COc1ccc2c(c1)C(C1=C(O)CC(C)(C)CC1=O)C1=C(CC(C)(C)CC1=O)O2 (stereo not drawn) | 0.4 | 1 | 3 | 100 | 2 | 101 | nt
CCCOc1cccc(C(=O)Nc2cccc(NC(=O)c3ccco3)c2)c1 | -0.72 | -1 | nt | nt | 17 | nt | nt
COc1ccc(C2=CC3=C(Br)C(=O)C(C)(OC(=O)c4ccc(Cl)nc4)C(=O)C3=CO2)cc1 (stereo not drawn) | -0.73 | nt | -7 | 99 | 67* | 95 | 59*
CC(=O)Nc1ccc(NC(=O)C(C)OC(=O)/C=C/c2cnc3ccccc3n2)cc1 (stereo not drawn) | -0.28 | 1 | 3 | 96 | -6 | 95 | nt
Cc1oc(-c2ccccc2F)nc1CS(=O)(=O)CC(=O)NCc1ccccc1Cl | nt | 2 | 0 | 99 | 49* | 98 | 67*
O=C(/C=C/c1ccccc1O)c1ccc(Cl)cc1 | -3.2 | 12 | 10 | 107 | 69* | 105 | 88*
CC(=O)c1cccc(NC(=O)NC2CCCc3ccccc32)c1 (stereo not drawn) | 0.36 | -2 | -9 | 95 | 53* | 98 | 67*
CCOC(=O)/C(C#N)=C/c1c[nH]c2ccccc12 | -0.13 | -12 | 5 | 105 | 3 | 103 | nt
Cc1cccc(C)c1NC(=O)CCCSc1nc2ccccc2s1 | -0.28 | -16 | 0 | 96 | 47* | 96 | 31
COc1cc(CN2CC(=O)N(c3ccc(C)cc3)C2=S)cc(OC)c1OC | 0.13 | -3 | -2 | 94 | -9 | 93 | nt
Cc1cc(NC(=O)CN2C(=O)NC(CC(C)C)C2=O)ccc1Br (stereo not drawn) | nt | 7 | nt | nt | 0 | nt | nt
COC(=O)/C(=C/c1cccnc1)NC(=O)c1ccccc1 | -0.63 | 4 | 12 | 108 | 2 | 101 | nt

Bioassay records as filed in PubChem BioAssay.
